Usually AUC stands for the area under the concentration-time curve, a measure of exposure. High values mean more exposure, low ones less exposure. As a reminder, the half-life is how long it takes for the measured level to halve. A lower half-life goes with fast loss. The term IC50 denotes the concentration that gives 50% inhibition. Lower therefore signals greater potency.

The source of these data is ChEMBL document CHEMBL4028906, “Allosteric Inhibitors of SHP2 with Therapeutic Potential for Cancer Treatment” (J Med Chem, 2017).

One series relates to K562. Briefly: Antiproliferative activity against human K562 cells at 3 to 6 uM after 2 days by CellTiter-Glo assay. Type of series: functional, cell-based. Put shortly:
(§1)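 3000 cells/well in 96-well plates, grown overnight, then inhibitor at indicated concentrations for 2 days (48 h). Viability by CellTiter-Glo; mean±s.d., n=3.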
On the technique in general: Cellular ATP, detected with luciferase, serves as a proxy for viable cell number.

Series [1] deals with T1, Tyrosine-protein phosphatase non-receptor type 11 (Homo sapiens) (UniProt Q06124).
T1 sequence (whole entry): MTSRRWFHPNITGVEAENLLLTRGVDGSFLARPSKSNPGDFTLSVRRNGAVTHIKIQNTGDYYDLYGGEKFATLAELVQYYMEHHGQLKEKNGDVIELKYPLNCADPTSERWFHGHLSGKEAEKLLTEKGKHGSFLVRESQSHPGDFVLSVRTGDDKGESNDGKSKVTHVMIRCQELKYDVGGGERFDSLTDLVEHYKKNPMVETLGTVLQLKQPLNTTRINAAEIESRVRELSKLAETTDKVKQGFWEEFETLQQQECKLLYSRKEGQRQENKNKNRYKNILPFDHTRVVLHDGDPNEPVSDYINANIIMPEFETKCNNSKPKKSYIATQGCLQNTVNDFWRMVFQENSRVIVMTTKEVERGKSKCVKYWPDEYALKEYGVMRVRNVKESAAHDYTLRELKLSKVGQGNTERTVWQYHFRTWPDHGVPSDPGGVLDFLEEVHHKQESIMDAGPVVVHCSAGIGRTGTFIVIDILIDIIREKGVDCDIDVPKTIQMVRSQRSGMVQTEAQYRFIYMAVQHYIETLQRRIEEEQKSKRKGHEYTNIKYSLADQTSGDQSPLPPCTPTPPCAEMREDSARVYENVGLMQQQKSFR
Briefly: Allosteric inhibition of SHP2 in human NCI-H1975 cells harboring EGFR T790M mutant assessed as downregulation of ERK1/2 phosphorylation at 10 uM after 2 hrs by DAPI-based fluorescence microscopic analysis. Type of series: cell-based. Put shortly:
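NCI-H1975 cells grown overnight on coverslips, then 10 μM inhibitor for 2 h. Fixed in 4% PFA, permeabilized with 0.4% Triton X-100, BSA-blocked. Phospho-ERK1/2 antibody applied overnight at 4 °C, fluorescent secondary 1 h at room temperature, DAPI mount, fluorescence microscopy. Repeated at least three times.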

Series [2] has as its target T1, Tyrosine-protein phosphatase non-receptor type 11 (Homo sapiens). In words: Allosteric inhibition of SHP2 in human A549 cells harboring KRAS mutant assessed downregulation on ERK1/2 phosphorylation at 5 and 10 uM after 2 hrs by Western blot analysis. Type of series: cell-based. Background: A western blot detects proteins with antibodies after separation by electrophoresis.

The subject of series [3] is NCI-H1975. In words: Antiproliferative activity against human NCI-H1975 cells at 3 to 6 uM after 2 days by CellTiter-Glo assay. Type of series: functional, cell-based. Put shortly: as §1
The next series relates to NCI-H661. Briefly: Antiproliferative activity against human NCI-H661 cells at 3 to 6 uM after 2 days by CellTiter-Glo assay. Type of series: functional, cell-based. Put shortly: as §1
Series [4] in a line: AUC in nu/nu nude mouse at 10 mg/kg, po measured up to 24 hrs postdose by LC/MS/MS analysis. Type of series: ADME, organism-based. The arrangement: dose 10 mg/kg, time < 24 hr, route oral. Conditions: in vivo. Put shortly:
(§2)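 Female nu/nu nude mice dosed IV via tail vein at 5 mg/kg or orally at 10 mg/kg. Blood sampled at 0.083, 0.25, 0.5, 1, 2, 4, 8 and 24 h post-dose (orbital sinus, terminal cardiac puncture; EDTA-2K). Plasma separated at 4 °C, precipitated with acetonitrile containing internal standard, quantified by LC/MS/MS.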

The test system of the next series is NCI-H1838. In words: Antiproliferative activity against human NCI-H1838 cells at 3 to 6 uM after 2 days by CellTiter-Glo assay. Type of series: functional, cell-based. The method in brief: as §1
The species entered for series [5] is Homo sapiens. In words: Selectivity ratio of IC50 for VHR (unknown origin) expressed in Escherichia coli BL21(DE3) to IC50 for SHP2 E76A mutant (unknown origin) expressed in Escherichia coli BL21(DE3). Put shortly: (§3)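 Ratio of IC50 values from one DIFMUP fluorescence assay (Ex/Em 358/455), room temperature, 0.1 M sodium acetate pH 5.0. His-tagged SHP2 E76A (1.5 nM) or counter-phosphatase purified from E. coli, preincubated 20 min with compound (eight 3-fold dilutions), then DIFMUP added for 20 min. DIFMUP was at Km for each counter-phosphatase. Duplicates; IC50 from at least three independent experiments.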

The nature of series [6]: Half life in nu/nu mouse at 10 mg/kg, po measured up to 24 hrs postdose by LC/MS/MS analysis. Type of series: ADME, organism-based. Conditions: in vivo. Put shortly: as §2
In series [7] the target is T1, Tyrosine-protein phosphatase non-receptor type 11 (Homo sapiens). Briefly: Allosteric inhibition of SHP2 in human SF268 cells assessed as downregulation of YAP-mediated CTGF gene expression ay 10 to 20 uM after 2 hrs by qRT-PCR analysis. Type of series: cell-based. The method in brief:
(§4)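 SF268 cells exposed to DMSO, 10 μM or 20 μM inhibitor for 2 h. RNA extracted, reverse-transcribed, and CTGF, CYR61, ANKRD1 and YAP mRNA quantified by qPCR; mean±s.d., n=3.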
Background: Real-time PCR tracks product formation cycle by cycle.

Series [8] deals with NCI-H1975. Briefly: Antiproliferative activity against human NCI-H1975 cells assessed as reduction in colony formation at 2.5 to 10 uM after 2 weeks by soft agar assay. Type of series: functional, cell-based. The method in brief:
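NCI-H1975 cells at 10,000/well in 0.4% agarose over a 1% low-melt agarose base layer (6-well). Inhibitor at varying concentrations, replenished twice weekly. After 2 weeks, colonies stained with iodonitrotetrazolium chloride and counted; mean±s.d., n=3.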

For a further series, the system named is MV4-11. Briefly: Antitumor activity against human MV4-11 cells xenografted in BALB/c mouse assessed as tumor growth inhibition at 10 mg/kg administered qd via oral gavage measured twice weekly relative to control. Type of series: functional. Conditions: MV4-11, po, read-out: TGI. The method in brief:
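Female BALB/c nude mice given subcutaneous MV4;11 cells (5×10^6, in 50% phenol red-free matrigel in PBS). Once tumours reached about 230 mm³, mice were randomised to vehicle or oral gavage once daily (10 ml/kg). Tumour volume was measured by caliper in two dimensions twice a week, along with body weight. Data given as mean±sem, with significance assessed on day 14.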

For series [9], the species on record is Homo sapiens. Briefly: Selectivity ratio of IC50 for LMW-PTP (unknown origin) expressed in Escherichia coli BL21(DE3) to IC50 for SHP2 E76A mutant (unknown origin) expressed in Escherichia coli BL21(DE3). The method in brief:
as §3

Series [10] is filed under the species Homo sapiens. In words: Allosteric inhibition of SHP2 E76A mutant (unknown origin) assessed as reduction in SHP2-mediated YAP Y357 peptide dephosphorylation. preincubated for 15 mins before YAP pY357 peptide addition and measured after 15 mins post substrate addition. Put shortly:
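Purified SHP2 E76A (1.5 nM) preincubated 15 min with 20 μM inhibitor in 20 mM Tris-HCl pH 7.4, 100 mM NaCl, 1 mM EDTA, 2 mM DTT. 100 μM YAP pY357 peptide added for 15 min. Enzyme removed on 30 kD filters; products dot-blotted and probed with p-YAP(Y357) antibody (1:1000) with ECL detection.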

Series [11] can be described thus: Inhibition of SHP2 N58S mutant (unknown origin). The arrangement: species or system Homo sapiens.
Series [12] has as its target T1, Tyrosine-protein phosphatase non-receptor type 11 (Homo sapiens). Briefly: Inhibition of SHP2 in human SF268 cells assessed as downregulation of YAP-mediated ANKRD1 gene expression ay 10 to 20 uM after 2 hrs by qRT-PCR analysis. Type of series: cell-based. The method in brief: as §4

The source made the active and inactive calls. The calls are words filed in the database; no cut-off is given here. Where only a bound is given, the exact number is not on record here.

Regarding `CC1(N)CCN(c2nc(-c3ccc4cc(Br)ccc4c3)cs2)CC1`, the result with K562, in the series on NCI-H1975 [3], in the series on NCI-H661, in the series with NCI-H1838 and in the series with NCI-H1975 [8] was Active. In addition, the inhibition entry (in [1]; in series [7]; in the series listed under Homo sapiens [10]; in series [12]) was “Active” in each case. In addition, in series [2], the inhibition entry is “inactive”. The compound further returned an area under the curve (AUC) at 24 h in series [4] of 9.86 µM·h. The Ratio IC50 in the series listed under Homo sapiens [5] and in the series filed under Homo sapiens [9] was greater than 30 in each case. In series [6], this compound showed a half-life of 13.3 h. Besides, in the series with MV4-11, the inhibition in vivo at 10 mg/kg was 44.6%. The compound also yielded an IC50 in [11] of 1200 nM.
